Active and inactive are the calls of the source. The calls are words filed in the database; no cut-off is given here.

The target in assay [1] is T1, Protein cereblon/Cyclin-dependent kinase 6 (Homo sapiens) (UniProt Q00534+Q96SW2). In words: Induction of CRBN-mediated CDK6 degradation in human MIAPaCa2 cells at 0.5 uM measured after 4 hrs by western blot analysis. It is filed as cell-based. The method in brief: (§1)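 MiaPaCa2 cells treated with degrader analogs at 0.5 μM for 4 h; lysates analysed by Western blot for CDK4, CDK6 and RB.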

In assay [2] the target is T2, Protein cereblon/Cyclin-dependent kinase 4 (Homo sapiens) (UniProt P11802+Q96SW2). The assay can be described thus: Induction of CRBN-mediated CDK4 degradation in human MIAPaCa2 cells at 0.5 uM measured after 4 hrs by western blot analysis. The assay is classed as cell-based. The method in brief:
as §1

Assay [3] deals with Protein cereblon/Cyclin-dependent kinase 2 (Homo sapiens) (UniProt P24941+Q96SW2). The assay can be described thus: Induction of CRBN-mediated CDK2 degradation in human MIAPaCa2 cells at 0.5 uM measured after 24 hrs by western blot analysis. It is filed as cell-based. In outline: (§2)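 MiaPaCa2 cells exposed to 0.5 μM of each degrader analog for 24 h; lysates immunoblotted for CDK2, CDK5, CDK7 and CDK9 within a kinase panel.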
Background: In western blotting, separated proteins are transferred to a membrane and probed.

The target of assay [4] is Protein cereblon/Cyclin-dependent kinase 5 (Homo sapiens) (UniProt Q00535+Q96SW2). The assay can be described thus: Induction of CRBN-mediated CDK5 degradation in human MIAPaCa2 cells at 0.5 uM measured after 24 hrs by western blot analysis. The assay is classed as cell-based. In outline:
as §2

Assay [5] addresses Protein cereblon/Cyclin-dependent kinase 7 (Homo sapiens) (UniProt P50613+Q96SW2). The assay can be described thus: Induction of CRBN-mediated CDK7 degradation in human MIAPaCa2 cells at 0.5 uM measured after 24 hrs by western blot analysis. It is filed as cell-based. The method in brief: as §2
Assay [6] concerns the target Protein cereblon/Cyclin-dependent kinase 9 (Homo sapiens) (UniProt P50750+Q96SW2). The assay can be described thus: Induction of CRBN-mediated CDK9 degradation in human MIAPaCa2 cells at 0.5 uM measured after 24 hrs by western blot analysis. It is filed as cell-based. In outline:
as §2

In assay [7] the target is Protein cereblon/Retinoblastoma-associated protein (Homo sapiens) (UniProt P06400+Q96SW2). The assay can be described thus: Induction of CRBN-mediated RB degradation in human MIAPaCa2 cells at 0.5 uM measured after 4 hrs by western blot analysis. The assay is classed as cell-based. The method in brief: as §1
Assay [8] concerns the target Protein cereblon/Cyclin-dependent kinase 6/G1/S-specific cyclin-D3 (Homo sapiens) (UniProt P30281+Q00534+Q96SW2). In words: Induction of CRBN-mediated CDK6/cyclin D3 (unknown origin) degradation. It is filed as protein assay.
In assay [9] the target is T1, Protein cereblon/Cyclin-dependent kinase 6 (Homo sapiens). The assay can be described thus: Induction of CRBN-mediated CDK6 degradation in human MIAPaCa2 cells at 0.15 to 5 uM measured after 4 hrs by Western blot analysis. The assay is classed as cell-based.
For assay [10] the target is unchanged. The assay can be described thus: Induction of CRBN-mediated CDK6 degradation in human MIAPaCa2 cells at 0.1 uM measured after 4 hrs by Western blot analysis. The assay is classed as cell-based. The method in brief: (§3)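 Dose-response in MiaPaCa2 cells: graded degrader concentrations for 4 h and for 24 h; CDK4 and CDK6 read by immunoblot.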
For assay [11] the target is unchanged. In words: Induction of CRBN-mediated CDK6 degradation in human MIAPaCa2 cells at 0.1 uM measured after 24 hrs by western blot analysis. It is filed as cell-based. The method in brief:
as §3

For assay [12], the target named is T2, Protein cereblon/Cyclin-dependent kinase 4 (Homo sapiens). In words: Induction of CRBN-mediated CDK4 degradation in human MIAPaCa2 cells at 0.1 uM measured after 4 hrs by western blot analysis. The assay is classed as cell-based. In outline:
as §3

Assay [13] has the same target. The assay can be described thus: Induction of CRBN-mediated CDK4 degradation in human MIAPaCa2 cells at 0.1 uM measured after 24 hrs by western blot analysis. The assay is classed as cell-based. The method in brief:
as §3

Assay [14] addresses T1, Protein cereblon/Cyclin-dependent kinase 6 (Homo sapiens). The assay can be described thus: Induction of CRBN-mediated CDK6 degradation in human HPNE cells at 0.1 uM measured after 4 hrs by Western blot analysis. It is filed as cell-based. The method in brief:
(§4)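 HPNE cells given a range of degrader concentrations and harvested at 4 h and at 24 h; CDK4 and CDK6 levels read by Western blot.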

Assay [15] shares this target. In words: Induction of CRBN-mediated CDK6 degradation in human HPNE cells at 0.1 uM measured after 24 hrs by western blot analysis. The assay is classed as cell-based. In outline: as §4
Assay [16] concerns the target T2, Protein cereblon/Cyclin-dependent kinase 4 (Homo sapiens). The assay can be described thus: Induction of CRBN-mediated CDK4 degradation in human HPNE cells at 0.1 uM measured after 4 hrs by western blot analysis. The assay is classed as cell-based. The method in brief: as §4
Assay [17] shares this target. In words: Induction of CRBN-mediated CDK4 degradation in human HPNE cells at 0.1 uM measured after 24 hrs by western blot analysis. The assay is classed as cell-based. The method in brief:
as §4

Assay [18] deals with T1, Protein cereblon/Cyclin-dependent kinase 6 (Homo sapiens). The assay can be described thus: Induction of CRBN-mediated CDK6 degradation in human MIAPaCa2 cells at 5 to 10 uM measured after 4 hrs by western blot analysis. It is filed as cell-based.
Assay [19] shares this target. The assay can be described thus: Induction of CRBN-mediated CDK6 degradation in human HPNE cells at 5 to 10 uM measured after 4 hrs by Western blot analysis. The assay is classed as cell-based.
The target is the same in assay [20]. In words: Induction of CRBN-mediated CDK6 degradation in human MIAPaCa2 cells at 500 nM by Western blot analysis. It is filed as cell-based. As to conditions: TDE = time-dependent effect.
Assay [21] has the same target. The assay can be described thus: Induction of CRBN-mediated CDK6 degradation in human HPNE cells at 500 nM by Western blot analysis. The assay is classed as cell-based. As to conditions: TDE = time-dependent effect.
The target is the same in assay [22]. In words: Induction of CRBN-mediated CDK6 degradation in human MIAPaCa2 cells at 1 uM measured after 24 hrs by western blot analysis. The assay is classed as cell-based.
The target is the same in assay [23]. The assay can be described thus: Induction of CRBN-mediated CDK6 degradation in human MIAPaCa2 cells at 1 uM measured after 24 hrs in presence of palbociclib by western blot analysis. It is filed as cell-based. The method in brief: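 Competition test: MiaPaCa2 cells incubated 24 h with palbociclib 10 µM, degrader 1 µM, or both together; lysates probed for CDK4 and CDK6 by Western blot.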

The target is the same in assay [24]. In words: Induction of CRBN-mediated CDK6 degradation in human MIAPaCa2 cells at 1 uM measured after 24 hrs in presence of pomalidomide by Western blot analysis. The assay is classed as cell-based. The method in brief: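 CRBN-ligand competition in MiaPaCa2 cells: pomalidomide 0.1–10 µM given alone or with degrader 1 µM for 24 h; lysates immunoblotted for CDK6.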

The target is the same in assay [25]. The assay can be described thus: Induction of CRBN-mediated CDK6 degradation in human MIAPaCa2 cells at 1 uM measured after 8 hrs in presence of proteasome inhibitor MG132 by Western blot analysis. The assay is classed as cell-based.
Assay [26] can be described thus: Induction of CRBN-mediated CDK4/cyclin D1 (unknown origin) degradation. As to conditions: Homo sapiens.

T2 sequence (P11802 2-303 limits assumed): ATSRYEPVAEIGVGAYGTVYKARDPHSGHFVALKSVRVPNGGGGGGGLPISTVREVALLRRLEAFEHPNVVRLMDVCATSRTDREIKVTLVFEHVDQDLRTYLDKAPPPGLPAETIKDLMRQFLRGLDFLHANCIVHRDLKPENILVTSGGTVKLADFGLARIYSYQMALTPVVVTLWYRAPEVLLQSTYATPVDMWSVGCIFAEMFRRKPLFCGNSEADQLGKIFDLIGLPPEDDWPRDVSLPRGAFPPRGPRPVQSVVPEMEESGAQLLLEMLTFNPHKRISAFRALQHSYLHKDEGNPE
T2 sequence (Q96SW2 whole entry partner): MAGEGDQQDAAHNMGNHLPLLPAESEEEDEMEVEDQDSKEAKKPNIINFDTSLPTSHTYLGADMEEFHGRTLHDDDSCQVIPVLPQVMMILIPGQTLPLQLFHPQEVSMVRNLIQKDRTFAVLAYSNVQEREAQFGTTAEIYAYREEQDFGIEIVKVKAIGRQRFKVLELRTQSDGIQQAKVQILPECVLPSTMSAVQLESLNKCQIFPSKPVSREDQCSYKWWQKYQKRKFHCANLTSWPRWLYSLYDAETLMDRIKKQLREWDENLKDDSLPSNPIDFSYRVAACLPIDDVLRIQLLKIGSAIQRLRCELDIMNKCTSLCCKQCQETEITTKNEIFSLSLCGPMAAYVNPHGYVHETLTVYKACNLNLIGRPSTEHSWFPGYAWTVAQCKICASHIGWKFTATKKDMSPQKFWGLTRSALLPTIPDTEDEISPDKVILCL
T1 sequence (Q00534 whole entry, looked up): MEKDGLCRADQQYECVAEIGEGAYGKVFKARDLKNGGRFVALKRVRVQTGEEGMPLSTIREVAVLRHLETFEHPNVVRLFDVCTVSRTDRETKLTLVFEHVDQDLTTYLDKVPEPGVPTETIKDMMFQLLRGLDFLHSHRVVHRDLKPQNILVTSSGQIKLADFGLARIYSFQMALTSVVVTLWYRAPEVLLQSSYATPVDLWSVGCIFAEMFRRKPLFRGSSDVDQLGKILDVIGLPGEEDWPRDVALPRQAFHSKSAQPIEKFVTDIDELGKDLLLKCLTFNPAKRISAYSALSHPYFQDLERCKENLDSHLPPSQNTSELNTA
T1 sequence (Q96SW2 whole entry, looked up): as the sequence (Q96SW2 whole entry partner) above
Protein cereblon/Cyclin-dependent kinase 9 (Homo sapiens), sequence (P50750 whole entry, looked up): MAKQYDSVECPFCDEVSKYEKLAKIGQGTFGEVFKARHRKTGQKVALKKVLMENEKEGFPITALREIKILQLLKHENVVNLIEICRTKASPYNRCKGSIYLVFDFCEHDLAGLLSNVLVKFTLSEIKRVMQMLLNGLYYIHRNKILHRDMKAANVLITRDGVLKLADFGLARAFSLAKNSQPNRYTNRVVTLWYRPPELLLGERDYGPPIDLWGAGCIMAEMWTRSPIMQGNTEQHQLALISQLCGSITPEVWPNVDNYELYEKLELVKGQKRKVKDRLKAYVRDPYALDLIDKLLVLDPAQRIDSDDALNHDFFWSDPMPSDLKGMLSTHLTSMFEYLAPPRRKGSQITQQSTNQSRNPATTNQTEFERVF
Protein cereblon/Cyclin-dependent kinase 9 (Homo sapiens), sequence (Q96SW2 whole entry, looked up): as the sequence (Q96SW2 whole entry partner) above
Protein cereblon/Cyclin-dependent kinase 7 (Homo sapiens), sequence (P50613 whole entry, looked up): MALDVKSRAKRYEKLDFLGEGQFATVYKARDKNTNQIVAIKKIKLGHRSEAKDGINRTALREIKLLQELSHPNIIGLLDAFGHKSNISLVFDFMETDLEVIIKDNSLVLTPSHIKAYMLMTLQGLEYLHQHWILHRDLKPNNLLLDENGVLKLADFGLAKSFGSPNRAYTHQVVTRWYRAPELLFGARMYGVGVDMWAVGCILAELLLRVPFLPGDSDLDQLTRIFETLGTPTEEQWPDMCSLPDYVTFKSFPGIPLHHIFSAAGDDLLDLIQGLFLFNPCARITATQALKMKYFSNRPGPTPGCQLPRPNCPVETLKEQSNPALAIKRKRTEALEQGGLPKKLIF
Protein cereblon/Cyclin-dependent kinase 7 (Homo sapiens), sequence (Q96SW2 whole entry, looked up): as the sequence (Q96SW2 whole entry partner) above
Protein cereblon/Cyclin-dependent kinase 6/G1/S-specific cyclin-D3 (Homo sapiens), sequence (P30281 whole entry, looked up): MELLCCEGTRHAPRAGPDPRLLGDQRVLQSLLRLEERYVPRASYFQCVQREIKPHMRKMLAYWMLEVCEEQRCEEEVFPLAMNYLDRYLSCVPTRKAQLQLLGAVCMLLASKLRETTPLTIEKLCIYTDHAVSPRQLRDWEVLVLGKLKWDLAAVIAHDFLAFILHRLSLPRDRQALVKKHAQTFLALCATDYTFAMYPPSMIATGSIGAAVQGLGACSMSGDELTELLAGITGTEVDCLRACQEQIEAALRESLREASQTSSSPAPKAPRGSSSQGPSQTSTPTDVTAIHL
Protein cereblon/Cyclin-dependent kinase 6/G1/S-specific cyclin-D3 (Homo sapiens), sequence (Q00534 whole entry, looked up): as the sequence (Q00534 whole entry, looked up) above
Protein cereblon/Cyclin-dependent kinase 6/G1/S-specific cyclin-D3 (Homo sapiens), sequence (Q96SW2 whole entry, looked up): as the sequence (Q96SW2 whole entry partner) above
Protein cereblon/Retinoblastoma-associated protein (Homo sapiens), sequence (P06400 whole entry, looked up): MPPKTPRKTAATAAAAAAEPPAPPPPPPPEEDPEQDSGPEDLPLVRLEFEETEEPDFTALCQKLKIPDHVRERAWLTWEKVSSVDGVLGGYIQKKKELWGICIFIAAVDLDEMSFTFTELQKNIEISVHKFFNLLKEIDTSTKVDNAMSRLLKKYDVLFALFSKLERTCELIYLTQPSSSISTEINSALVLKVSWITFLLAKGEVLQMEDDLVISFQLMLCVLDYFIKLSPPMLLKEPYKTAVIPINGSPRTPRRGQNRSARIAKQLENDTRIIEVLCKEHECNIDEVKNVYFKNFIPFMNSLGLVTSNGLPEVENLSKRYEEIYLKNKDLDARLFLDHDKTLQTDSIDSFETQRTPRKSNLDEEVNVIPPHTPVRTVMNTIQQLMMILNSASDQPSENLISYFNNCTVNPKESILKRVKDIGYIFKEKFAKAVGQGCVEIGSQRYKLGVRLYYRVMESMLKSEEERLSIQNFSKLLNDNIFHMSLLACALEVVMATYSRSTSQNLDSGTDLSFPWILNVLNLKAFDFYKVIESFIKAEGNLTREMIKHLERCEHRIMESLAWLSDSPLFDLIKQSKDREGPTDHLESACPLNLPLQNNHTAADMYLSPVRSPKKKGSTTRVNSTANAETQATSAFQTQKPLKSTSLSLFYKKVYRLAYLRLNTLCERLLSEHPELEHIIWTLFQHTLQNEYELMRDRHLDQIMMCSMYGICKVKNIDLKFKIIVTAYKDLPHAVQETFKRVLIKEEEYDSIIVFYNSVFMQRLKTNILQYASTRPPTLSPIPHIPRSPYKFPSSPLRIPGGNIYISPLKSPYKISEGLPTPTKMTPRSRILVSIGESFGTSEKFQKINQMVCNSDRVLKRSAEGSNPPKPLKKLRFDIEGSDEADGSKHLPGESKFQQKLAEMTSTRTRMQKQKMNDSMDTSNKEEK
Protein cereblon/Retinoblastoma-associated protein (Homo sapiens), sequence (Q96SW2 whole entry, looked up): as the sequence (Q96SW2 whole entry partner) above
Protein cereblon/Cyclin-dependent kinase 5 (Homo sapiens), sequence (Q00535 whole entry, looked up): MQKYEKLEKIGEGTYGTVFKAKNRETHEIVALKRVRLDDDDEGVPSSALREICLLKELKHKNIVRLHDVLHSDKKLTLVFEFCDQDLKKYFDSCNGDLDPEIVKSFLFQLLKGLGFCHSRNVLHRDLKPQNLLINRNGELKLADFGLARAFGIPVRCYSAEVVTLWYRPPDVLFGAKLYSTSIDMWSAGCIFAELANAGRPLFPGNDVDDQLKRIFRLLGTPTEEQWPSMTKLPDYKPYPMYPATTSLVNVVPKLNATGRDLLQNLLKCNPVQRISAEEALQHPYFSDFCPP
Protein cereblon/Cyclin-dependent kinase 5 (Homo sapiens), sequence (Q96SW2 whole entry, looked up): as the sequence (Q96SW2 whole entry partner) above

On to `CC(=O)c1c(C)c2cnc(Nc3ccc(N4CCN(CCOCCOCCOc5cccc6c5C(=O)N(C5CCC(=O)NC5=O)C6=O)CC4)cn3)nc2n(C2CCCC2)c1=O` (stereo not drawn), for which the result in assay [1] and in assay [2] was Active.
For `CC(=O)c1c(C)c2cnc(Nc3ccc(N4CCN(CC(=O)NCCCCNc5cccc6c5C(=O)N(C5CCC(=O)NC5=O)C6=O)CC4)cn3)nc2n(C2CCCC2)c1=O` (stereo not drawn), the outcome in [1] and in assay [2] was Active.
As for `CC(=O)c1c(C)c2cnc(Nc3ccc(N4CCN(CC(=O)NCCCOCCOCCOCCCNc5cccc6c5C(=O)N(C5CCC(=O)NC5=O)C6=O)CC4)cn3)nc2n(C2CCCC2)c1=O` (stereo not drawn), the result in assay [1], in assay [9], in assay [10], in [11], in assay [14] and in assay [15] was Active. In addition, the result in [18], in assay [19] and in [22] was Active. For the same molecule, the result in assay [2], in assay [3], in assay [4], in [5], in assay [6] and in [7] was inactive. The outcome in assay [12], in assay [13], in assay [16], in [17], in assay [23] and in [24] was inactive. In [25], the result was inactive. The Activity is 6.61 nM in [8], “Tde” in [20], “Tde” in assay [21] and < 1.5 nM in assay [26].
With `CC(=O)c1c(C)c2cnc(Nc3ccc(N4CCN(CCCCCC(=O)Nc5cccc6c5C(=O)N(C5CCC(=O)NC5=O)C6=O)CC4)cn3)nc2n(C2CCCC2)c1=O` (stereo not drawn), the result in assay [1] and in assay [2] was Active.
Consider `CC(=O)c1c(C)c2cnc(Nc3ccc(N4CCN(CC(=O)NCCCCCCCCNc5cccc6c5C(=O)N(C5CCC(=O)NC5=O)C6=O)CC4)cn3)nc2n(C2CCCC2)c1=O` (stereo not drawn), for which, in [1], the result was Active.

The values are drawn from ChEMBL document CHEMBL4340529, “Selective degradation of CDK6 by a palbociclib based PROTAC” (Bioorg Med Chem Lett, 2019).
